High-throughput results: PubChem BioAssay, The Scripps Research Institute Molecular Screening Center
Only some compounds are listed: those with a hit (about 4.5% of all), similar ones and a draw of the others.
OX1R antag-1 = antagonists of human orexin 1 receptor (OX1R) | 330,000 compounds, 1.8% hits | Orexin/Hypocretin receptor type 1 (Homo sapiens), O43613 | OX1R-expressing cells, FRET antagonist read-out | inhibition, % at 6.6 µM; in the data active = inhibition mostly above about 38%, no sharp cut-off; inactive = mostly below about 40%;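 also: 0% = agonist challenge alone and 100% = reference antagonist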
Target sequence (O43613 whole entry, looked up): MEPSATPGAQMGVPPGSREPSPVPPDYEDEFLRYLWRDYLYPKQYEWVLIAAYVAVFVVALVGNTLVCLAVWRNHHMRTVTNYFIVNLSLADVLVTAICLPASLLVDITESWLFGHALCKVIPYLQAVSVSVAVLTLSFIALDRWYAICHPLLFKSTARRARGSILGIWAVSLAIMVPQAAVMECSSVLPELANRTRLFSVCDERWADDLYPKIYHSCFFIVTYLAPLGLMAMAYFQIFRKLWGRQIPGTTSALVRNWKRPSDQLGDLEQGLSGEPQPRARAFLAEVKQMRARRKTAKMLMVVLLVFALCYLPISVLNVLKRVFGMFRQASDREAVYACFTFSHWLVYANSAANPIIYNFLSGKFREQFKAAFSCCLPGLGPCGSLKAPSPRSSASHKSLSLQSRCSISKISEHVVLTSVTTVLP
TAAR1 antag = human TAAR1 antagonists, primary screen, Fluo-8 calcium fluorescence, CHO RD-HGA16 cells; antagonist; Trace amine-associated receptor 1 (Homo sapiens), Q96RJ0; inhibition, % at 3 µM; 360,000 compounds, 1.5% hits;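 active = inhibition above a per-plate cutoff, the mean inhibition of test compounds on that plate plus 3 SD, cut at about 49% in these data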;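 also: 0% = DMSO plus EC80 beta-PEA response and 100% = DMSO alone without agonist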
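Test system: hTAAR1-expressing CHO RD-HGA16 cells, Gα16-coupled; Probe or stimulus: EC80 β-phenethylamine stimulus; Compound dosing: single nominal final test compound concentration of 3 µM; Timing: 140 s kinetic read after compound, 140 s after agonist; Signal: Fluo-8 calcium-sensitive fluorescence; Measure: % inhibition of agonist calcium response; Controls: DMSO and EC80 PEA controls.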
CHO parental Ca = ATP-evoked calcium signal inhibitors, parental CHO, primary screen, counter-screen for OX1R antagonist project, cell-based, fluorescence, Fluo-8 calcium dye. parental CHO-K1, ATP-induced calcium, Fluo-8 fluorescence. inhibition, % at 5.6 µM. 330,000 compounds, 0.63% hits. AID 463079, 2010;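 active = inhibition above that plate's mean sample inhibition plus 3 SD, cut at about 26% in these data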;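 also: 0% = ATP-challenged DMSO wells and 100% = DMSO wells without ATP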
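Test system: untransfected parental CHO cell line. Compound: one dose, 5.6 µM nominal. Detection: intracellular calcium via Fluo-8 no-wash fluorescent dye. Measure: % inhibition. Benchmarks: ATP-challenged DMSO wells low, unchallenged DMSO wells high.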
OX1R antag-2 = OX1R (HCRTR1) antagonists, primary screen, fluorescence, CHO/OX1R cells, Fluo-8 calcium, orexin A. Orexin/Hypocretin receptor type 1 (Homo sapiens), O43613. Fluo-8 calcium fluorescence. inhibition, % at 5 µM. 330,000 compounds, 0.43% hits;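 active = inhibition above its plate's threshold, mean inhibition of all tested compounds on the plate plus 3 SD, cut at about 37% in these data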;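 also: 0% = orexin A challenge wells and 100% = SB-334867-A antagonist wells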
TAAR1 ag = human TAAR1 agonists, primary screen, Fluo-8 calcium fluorescence, CHO RD-HGA16 cells. vehicle wells 0%, saturating PEA agonist 100%. activation, % at 3 µM. 360,000 compounds, 0.99% hits;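 active = activation above the mean activation of all test compounds in the run plus 3 SD, cut at about 38% in these data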
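System: CHO-derived RD-HGA16 cells with stable Gα16 and human TAAR1 / Times: 17-24 h plating, Fluo-8 75 min 37 °C, 30 min RT / Technique: calcium-sensitive Fluo-8 signal, excitation 470-495, emission 515-575 nm / Measure: % activation relative to PEA EC100 response / Benchmarks: DMSO and PEA EC100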
GPR7 antagonist = GPR7 receptor antagonists, primary screen, cell-based, fluorescence, single concentration | GPR7-expressing cells, fluorescence antagonist assay | inhibition, % at 4.4 µM | 290,000 compounds, 1.1% hits; in the data active = inhibition above about 16%, passing the limit was not always enough;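 also: cells stimulated with the agonist NPW; 0% = agonist with vehicle and 100% = vehicle without agonist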
* marks the source's active call; other numbers are inactive results; . = not tested or not shown.

SMILES	OX1R antag-1	TAAR1 antag	CHO parental Ca	OX1R antag-2	TAAR1 ag	GPR7 antagonist
COC(=O)c1ccccc1C(=O)c1c(C)cc(C)cc1C	.	8	.	.	6	.
O=C(NCc1ccco1)Nc1c(Cl)cc(Cl)cc1Cl	.	3	.	.	2	.
CN(Cc1ccco1)S(=O)(=O)c1nnc(NC(=O)c2cccc(Cl)c2)s1	28	-28	29*	-4	5	8
Cc1cccc(C)c1NC(=O)C(c1ccccc1)N1CCN(C/C=C/c2ccccc2)CC1 (stereo unspecified)	.	-1	.	.	9	.
Cc1nc2ccccc2cc1OCc1ccc(Cl)cc1	41*	15	50*	0	23	14
Cc1cc2nc(C3CCCN(C(=O)NCc4ccccc4)C3)[nH]c2cc1C (stereo unspecified)	61*	-2	-16	-18	3	-1
COc1ccc(CNC(=O)c2cccnc2Sc2ccc(Cl)cc2)cc1	6	.	-6	-18	.	-5
COC(=O)C(Cc1ccccc1)NCC(=O)Nc1cccc(Cl)c1C (stereo unspecified)	13	-1	-12	-19	-1	5
O=C1NC(=O)C2(C=C(c3ccccc3)C(O)(c3ccccc3)C2)N1 (stereo unspecified)	.	-11	.	.	-1	.
CCOC(=O)N1CCC(N2C(=O)c3ccccc3C2Nc2ccccc2)CC1 (stereo unspecified)	4	-26	-22	-43	-2	-4
O=C(OCCCOC(=O)c1ccc([N+](=O)[O-])o1)c1ccc([N+](=O)[O-])o1	53*	2	-3	1	2	.
O=C(COC(=O)c1ccccc1NS(=O)(=O)c1ccc(Cl)cc1)NCc1ccccc1	49*	6	-9	-26	3	-2
CCCCOC(=O)NC(NCC(O)c1ccccc1)(C(F)(F)F)C(F)(F)F (stereo unspecified)	10	-7	-10	-6	5	-6
COc1ccc(OC)c(CCNC(=O)Cn2sc3nc(C)cc(C)c3c2=O)c1	20	.	49*	55*	.	16*
O=C(COc1ccc2c(-c3ccccc3)cc(=O)oc2c1)Nc1ccc(CCO)cc1	15	35	14	2	8	10
Cc1cc(=O)oc(C)c1C(=O)Nc1ccc(F)cc1	12	-15	-15	-1	1	-5
CC(C)(C)c1ccc(S(=O)(=O)NC(=O)C2(C)CCN2C(=O)Cc2ccccc2Cl)cc1 (stereo unspecified)	.	-25	.	.	14	.
CC(C)CC(N)c1csc(Nc2ccc(C(=O)c3ccccc3)cc2)n1 (stereo unspecified)	.	29	.	.	41*	.
COC(=O)[C@]12C[C@H](CC(=O)NCc3ccc(C)o3)C(=O)N(Cc3ccc4c(c3)OCO4)C1=C[C@H](C(C)(C)C)O[C@@H]2C	.	-20	.	.	-1	.
COc1cccc2sc3cc(C#Cc4ccccn4)ccc3c(=O)c12	63*	39	-29	25	15	.
Cc1nn(C)cc1CN(C)C(=O)C1CCC(=O)N(CCc2cccc(F)c2)C1 (stereo unspecified)	.	-11	.	.	2	.
COC(=O)c1ccc2nc(-c3cccc(Cl)c3)c(Cc3ccccc3C(F)(F)F)n2c1	.	-19	.	.	0	.
CCN(c1ccccc1)S(=O)(=O)c1cc(C(=O)O)ccc1C	9	-16	-10	-14	1	-9
COC(=O)[C@]12C[C@H](CC(=O)NCc3cccc4ccccc34)C(=O)N(Cc3ccccc3)C1=C[C@H](C(C)C)O[C@@H]2C1CC1	.	-51	.	.	7	.
Cn1c(SCC(=O)NCCC2=CCCCC2)nnc1C(F)(F)F	.	-26	.	.	2	.
SMILES	OX1R antag-1	TAAR1 antag	CHO parental Ca	OX1R antag-2	TAAR1 ag	GPR7 antagonist
O=C1CC(=O)c2c1cccc2[N+](=O)[O-]	.	.	.	.	.	-13
Cn1ccc(NC(=O)c2ccc([N+](=O)[O-])cc2)n1	29*	-10	-14	-10	6	.
Cc1ccc(C(=O)NCC2CCCN2S(=O)(=O)c2cccs2)cc1C (stereo unspecified)	34*	-2	-7	-18	0	.
CN(N=Cc1ccccc1O)C(=O)c1ccccc1N	.	-4	.	.	1	.
CCc1nc2ccc(C(=O)NCCC(C)C)cn2c1N(CC)CCN(C)C	.	-13	.	.	2	.
C[N+](C)(C)C[C@H](O)CC(=O)[O-]	2	-27	-4	4	12	.
Cc1ccc(O)c(C(=O)c2cc(C#N)c(=O)n(-c3nccs3)c2)c1	7	48	30	30	51*	0
O=C(NNC(=O)C1CCCC1)c1cc([N+](=O)[O-])cc([N+](=O)[O-])c1	38*	-31	-3	-3	10	.
Cc1ccc(NC(=O)c2nc[nH]c2C(=O)NCCCCNC(=O)c2[nH]cnc2C(=O)Nc2ccc(C)cc2)cc1	1	60*	-9	-10	18	.
Cc1ccc(S(=O)(=O)/N=C(\N)Nc2nc(C)c3ccc(C)cc3n2)cc1	4	0	-34	-16	-1	11
Clc1ccc(Cn2ncc3c(N4CCN(c5ccccc5)CC4)ncnc32)cc1	.	57*	.	.	12	.
CC(C)(C)OC(=O)N1CCC[C@@H]1C(=O)N1CCC[C@@H]1C(=O)NCc1ccccc1	.	6	.	.	-1	.
Cc1cc2occ(CC(=O)N(C)CC(=O)Nc3ccccc3Cl)c2cc1C	54*	-49	-25	-18	0	.
CCOc1ccccc1NCc1cc(=O)oc2cc(C)ccc12	47*	11	-28	-12	-1	11
COc1ccc(-c2n[nH]c(C)c2-c2ccc(Cl)cc2)c(O)c1	21	10	98*	39	1	-3
COC(=O)/C(=C(O)\C=C\c1ccccc1[N+](=O)[O-])c1nc2ccccc2[nH]1	56*	14	-12	-23	-3	-10
Cc1cc2nc(N=C(N)N)nc(C)c2cc1C	.	-5	.	.	1	19*
NC(=O)c1ccc(SCC(=O)OCC(=O)N2CCN(C(=O)c3ccco3)CC2)c([N+](=O)[O-])c1	58*	-18	-8	-8	0	.
CC(=O)c1ccc(C2CC(OCCF)=CC(=O)O2)cc1 (stereo unspecified)	.	9	.	.	2	.
CCc1cccc(CC)c1N1C(=O)C2=C(SCCCS2)C1=O	.	47	.	.	40*	.
CCOC(=O)c1c(NC(C)=O)sc2c(OCC(O)CNC(C)(C)C)c(Br)ccc12 (stereo unspecified)	13	-14	-16	-22	7	0
CCN1/C(=C/c2sc(-c3ccccc3C)c[n+]2C)Sc2ccccc21	.	19	.	.	8	47*
CCc1cccc2c(C(=O)Cn3nnc(-c4ccc(OC)c(OC)c4)n3)c[nH]c12	45*	40	42*	69*	27	-2
